The values that follow come from paper PMC4327942 (Chemistry & biology, 2010).

For series [1], the system named is HIF ODD-luciferase reporter. The experiment in a line: HTS of SH-SY5Y ODD-luc reporter cells, 384-well, 10 μM compound, 3 hr. Format: cell-based, human. The conditions noted are these: for activation at 10 µM: Homo sapiens, SH-SY5Y, 3 h, read-out: reporter activation (%).
Series [2] in a line: Iron binding by displacement of calcein from its complex with iron. Format: physicochemical. The conditions noted are these: for ka, association rate constant for iron binding: calcein-iron complex 1 μM:1 μM, oxyquinoline 5-20 μM; for Kd: read-out: KFe, apparent iron binding constant, calcein displacement, 5 mM Tris-HCl buffer (pH 7.5).
The test system of series [3] is HIF ODD-luciferase reporter. The experiment in a line: ODD-luc reporter activation, concentration titration in 96-well plates. The conditions noted are these: SH-SY5Y; for IC50: Homo sapiens, read-out: IC50 (reporter activation); for “Lag,” (concentration lag of reporter titration curve): ODD-luc reporter. Format: cell-based, human.
Series [4] concerns cortical neurons. Nature of the series: Neuroprotection in HCA. Format: cell-based, rat. The note with it: HCA model. Summed up:
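Forebrain neurons from E17 Sprague-Dawley rat embryos were plated at 10^6 cells/ml in 96-well plates. After 16 hr they were rinsed with warm PBS and moved to MEM containing 5 mM HCA plus test compound (0.25-2 μM). Incubation ran 24 hr or longer, until HCA-only controls reached 90% death. Viability was read by MTT.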

Setting [5] is: 10 μM, 3 hr, SH-SY5Y-ODD-luc cells.

As to `NNc1nc(-c2ccccc2)cc(-c2ccccc2)n1` [II, 2-hydrazinyl-4,6-diphenylpyrimidine], in series [1] (setting [5]), the “reporter activation (fold)” value came out at 6.7 fold. The activation at 10 µM in series [1] came to 64%. The “iron chelation properties in solution (in words)” value in series [2] was “no iron chelation properties in solution”.

As to `S=C(Nc1ccccc1)Nc1nccs1` [III, 1-phenyl-3-(1,3-thiazol-2-yl)thiourea], in series [1] (setting [5]), the “reporter activation (fold)” value is listed as 5 fold. Besides, the activation at 10 µM in series [1] is 41%.

Turning to `N[C@@H](Cc1ccc(O)c(O)c1)C(=O)O` [L-Dopa], the “reporter activation (fold)” value in series [1] (setting [5]) was 3 fold. In addition, the activation at 10 µM in series [1] is 21%.

Regarding `Cc1cc(C2CCCCC2)n(O)c(=O)c1` [Ciclopirox, ciclopirox], the “increase of background signal for the wild-type ODD-luc reporter (PYIP line)” value in series [1] (10 μM, 3 hr incubation) is given as 10 fold. For the same molecule, the “reporter signal as % of the threshold value (control line AYIA)” value in series [1] (10 μM, 3 hr incubation, PYIP line) is on record as roughly 50%. Further, in series [3], the IC50 (as a rule, the point on the concentration scale where inhibition reaches its midpoint) was found to be 4500 ± 500 nM and the ““Lag,” (concentration lag of reporter titration curve)” value amounted to 2 ± 0.5 µM. In series [2], the “ka, association rate constant for iron binding” value was 300 ± 50 M⁻¹ s⁻¹ and the Kd is 80 ± 20 nM.

Turning to `O=C1/C(=N\Nc2nccs2)C(c2ccccc2)=NN1c1ccccc1` [I, (Z)-1,3-diphenyl-4-(thiazol-2-yl-hydrazono)-1H-pyrazol-5(4H)-one], the activation at 10 µM in series [1] worked out at 86%.

On to `O=C1/C(=N\Nc2nc3ccccc3s2)C(c2ccccc2)=NN1c1ccccc1` [(Z)-4-(benzo[d]thiazol-2-yl-hydrazono)-1,3-diphenyl-1H-pyrazol-5(4H)-one], for which, in series [1], the activation at 10 µM turned out to be 70%.

As for `O=C(C=C(O)c1ccccc1)c1ccccc1O` [2′β-dihydroxychalcone], the “reporter activation (fold)” value in series [1] (setting [5]) came to 7.5 fold. In series [1] (10 μM, 3 hr, SH-SY5Y-ODD-luc cells, ciclopirox = 100%, DMSO = 0%), the “reporter activation (%)” value came out at 71%.

With `Oc1cccc2cccnc12` [Oxyquinoline, 8-hydroxyquinoline], the “reporter activation (fold)” value in series [1] (setting [5]) was 4-5 fold. For the same molecule, the activation at 10 µM in series [1] was 35 to 45%. Moreover, in series [3], the IC50 was 10000 ± 1000 nM and the ““Lag,” (concentration lag of reporter titration curve)” value worked out at 4 ± 0.5 µM. Besides, the “times less potent as neuroprotectants (versus compounds 7 and 8)” value in series [4] is 20-40 times. Besides, in series [2], the “ka, association rate constant for iron binding” value is 110 ± 20 M⁻¹ s⁻¹ and the Kd is 200 ± 50 nM.
